Source: PubChem BioAssay
An excerpt weighted towards active compounds, which were near 2.5% of everything screened.
ABHD5 PLIN5 PPI – ABHD5-PLIN5 protein interaction inhibition; Split G. princeps luciferase complementation, luminescence, 4 h; inhibition, % at 4 µM; 0.78% of 360,000 active;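 active = inhibition above the mean inhibition across every tested compound plus 3 SD, cut at about 22% in these data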;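 note: 0% = DMSO only wells and the 100% control is not disclosed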
SENP1 inh – blocks the human SENP1 SUMO protease catalytic domain; Q9P0U3; recombinant SENP1 catalytic domain, CyPet-SUMO1-YPet FRET cleavage; inhibition, % at 10 µM; 0.21% of 360,000 active; AID 624204;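 active = inhibition at least 30% at 10 µM, raw YFP signal under a set limit, fluorescence ratio 0.5 to 1.5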;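 note: 0% = enzyme with DMSO and 100% = no enzyme wells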
Target sequence (Q9P0U3 419-644 limits assumed): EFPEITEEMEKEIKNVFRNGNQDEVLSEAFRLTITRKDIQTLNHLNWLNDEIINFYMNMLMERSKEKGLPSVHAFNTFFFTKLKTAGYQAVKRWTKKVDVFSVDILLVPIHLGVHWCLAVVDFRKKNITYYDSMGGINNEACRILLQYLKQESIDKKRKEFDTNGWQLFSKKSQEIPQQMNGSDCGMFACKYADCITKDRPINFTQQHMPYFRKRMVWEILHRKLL
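Controls: no-enzyme wells low, DMSO-plus-enzyme wells high control. Test system: human recombinant His6-tagged SENP1 catalytic domain enzyme. Reagent: SFCypet-SUMO1-SFYpet FRET protein substrate, 25 nM final. Doses: one dose per compound, 10 µM, 0.5% DMSO. Detection: FRET, CFP and YFP emission. Timing: 50 min reaction at room temperature.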
NadD block – blocks S. aureus nicotinate mononucleotide adenylyltransferase | inhibition, % at 20 µM | purified NadD enzyme, colorimetric absorbance read-out | AID 602399 | 0.78% of 360,000 active; in the data active = inhibition above about 26%
GRK2 aptamer HTS – blocks RNA aptamer binding to human GRK2; P25098; bead flow cytometry, FAM-aptamer displacement from GRK2; inhibition of aptamer binding, % at 10 µM; 0.59% of 330,000 active; AID 488847;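 active = inhibition of aptamer binding above 40%, roughly 3 SD of noise, on plates passing a quality check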;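 note: median bead fluorescence of bound FAM aptamer so fluorescent compounds give negative values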
B2AR ag – human beta-2 adrenergic receptor agonism by FAP. P07550. Am2.2-beta2AR cells, FAP receptor internalization, flow cytometry. response, % (concentration not given with the values). 0.43% of 340,000 active;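 active = response above a set limit, near 3 SD of response in nonfluorescent compounds, cut at about 42% in these data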
Target sequence (P07550 whole entry, looked up): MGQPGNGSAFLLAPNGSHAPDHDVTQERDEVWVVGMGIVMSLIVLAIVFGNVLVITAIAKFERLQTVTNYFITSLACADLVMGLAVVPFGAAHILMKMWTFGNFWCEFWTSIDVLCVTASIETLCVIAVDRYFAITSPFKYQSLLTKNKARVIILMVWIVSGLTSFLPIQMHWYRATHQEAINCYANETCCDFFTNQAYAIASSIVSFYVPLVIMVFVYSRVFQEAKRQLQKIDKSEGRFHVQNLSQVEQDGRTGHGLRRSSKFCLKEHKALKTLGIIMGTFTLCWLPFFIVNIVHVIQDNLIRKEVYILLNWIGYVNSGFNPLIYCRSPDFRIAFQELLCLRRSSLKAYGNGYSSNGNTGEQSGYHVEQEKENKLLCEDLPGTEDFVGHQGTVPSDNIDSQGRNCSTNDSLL
ABHD5 PLIN5 conf – ABHD5-PLIN5 interaction inhibition, confirmed; shares compounds with ABHD5 PLIN5 PPI; 67% of 2,200 active; biochemical ABHD5-PLIN5 interaction, luminescence; inhibition, % at 4 µM; in the data active = inhibition above about 23%;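 note: 0% = DMSO vehicle wells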
HNF4 counter – counter-screen for ABHD5-PLIN5 inhibitors: HNF4 split-luciferase; shares compounds with ABHD5 PLIN5 PPI; HNF4 dimerization, luminescence, biochemical; inhibition, % at 4 µM; 77% of 2,200 active;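 active = mean inhibition across replicate wells exceeding the computed hit threshold, cut at about 13% in these data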;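 note: light from luciferase halves that rejoin when HNF4 fusion proteins dimerize; 0% = DMSO only wells and the 100% control is not given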
Numbers without * were called inactive; ! = not confirmed by another sample.

Screening CC(=O)OCCNc1cc(Sc2nc3ccccc3[nH]2)c2nonc2c1[N+](=O)[O-] returned ABHD5 PLIN5 PPI 60*, SENP1 inh -25, NadD block 4, GRK2 aptamer HTS 3, B2AR ag 26, ABHD5 PLIN5 conf 71* and HNF4 counter 112*.
`O=S(=O)(Nc1ccc(Cl)cc1)c1ccc(N2CCOCC2)c(NC(=S)NCCN2CCOCC2)c1` gave ABHD5 PLIN5 PPI 31*, SENP1 inh 2, NadD block 0, GRK2 aptamer HTS 2, B2AR ag 2, ABHD5 PLIN5 conf -5 and HNF4 counter 48*.
CN(c1ccccc1)S(=O)(=O)c1ccc(NC(=O)c2nc(S(C)(=O)=O)ncc2Cl)cc1 was read as ABHD5 PLIN5 PPI 78*, SENP1 inh 0, NadD block 4, GRK2 aptamer HTS 0, B2AR ag 90*, ABHD5 PLIN5 conf 91* and HNF4 counter 106*.
CCOc1ccc2nc(SCC(=O)NCc3ccccc3OC)[nH]c2c1 was read as ABHD5 PLIN5 PPI -4, SENP1 inh -1, NadD block -4, GRK2 aptamer HTS 0 and B2AR ag -6.
`COc1cc(/C=C/C(=O)c2ccc([N+](=O)[O-])o2)ccc1O` gave ABHD5 PLIN5 PPI 27*, SENP1 inh 7, NadD block 0, GRK2 aptamer HTS 0, B2AR ag -25, ABHD5 PLIN5 conf 96* and HNF4 counter 94*.
For CC(=O)N(Cc1cc2ccccc2[nH]c1=O)c1ccc(C)cc1 the results were ABHD5 PLIN5 PPI 4, SENP1 inh 2, NadD block -1, GRK2 aptamer HTS 0 and B2AR ag 14.
Screening CC1=C(C(=O)N2CCOCC2)CC(CC(=O)NCc2ccco2)C(=O)N1CCC1=CCCCC1 (stereo not drawn) returned ABHD5 PLIN5 PPI 0, SENP1 inh 4 and NadD block 3.
For COC(=O)c1ccccc1NC(=O)CSc1nnc(-c2cccnc2)o1 the results were ABHD5 PLIN5 PPI -9, SENP1 inh -1, NadD block 3, GRK2 aptamer HTS 0 and B2AR ag 3.
`O=C(N/N=C/c1ccc(N2CCOCC2)s1)c1ccc(O)cc1` gave ABHD5 PLIN5 PPI -6, SENP1 inh -74 and NadD block 6.
Screening N=c1c(C(=O)NCc2ccco2)cc2c(=O)n3ccccc3nc2n1Cc1ccc(Cl)cc1 returned ABHD5 PLIN5 PPI 26*, SENP1 inh -20, NadD block 26, GRK2 aptamer HTS 0, B2AR ag -2, ABHD5 PLIN5 conf 14 and HNF4 counter 23*.
`C#CCOCCOCCOCCNc1nc(N2CCOCC2)nc(N2CCN(C(=O)CCCCCCCCCCNC(=O)[C@H]([C@@H](C)CC)n3cc(CCCCN=C(N)N)nn3)CC2)n1` gave ABHD5 PLIN5 PPI 34*, SENP1 inh 2, NadD block 11, GRK2 aptamer HTS 0, B2AR ag 11, ABHD5 PLIN5 conf 3 and HNF4 counter 0.
Screening CCCCCn1c(=NC(=O)c2ccco2)c(C(=O)OCC)cc2c(=O)n3ccccc3nc21 returned ABHD5 PLIN5 PPI 56*!, SENP1 inh -30, NadD block 6, GRK2 aptamer HTS 4, B2AR ag -3, ABHD5 PLIN5 conf 18 and HNF4 counter 25*.
`CCc1nc(OCc2ccco2)c2sc3nc4c(cc3c2n1)COC(C)(C)C4` gave ABHD5 PLIN5 PPI 33*, SENP1 inh -6, NadD block 8, GRK2 aptamer HTS 3, B2AR ag 2, ABHD5 PLIN5 conf 47* and HNF4 counter 74*.
For COc1cc(C(C[N+](=O)[O-])c2c(N)n(C)c(=O)n(C)c2=O)ccc1O (stereo not drawn) the results were ABHD5 PLIN5 PPI 45*, SENP1 inh 1, NadD block -5, GRK2 aptamer HTS 1, B2AR ag 11, ABHD5 PLIN5 conf 37* and HNF4 counter 55*.
`CC1Sc2ccc(S(=O)(=O)N3CCC(C(=O)NCc4ccc(Cl)cc4)CC3)cc2NC1=O` (stereo not drawn) gave ABHD5 PLIN5 PPI 27*, SENP1 inh 3, NadD block 0, GRK2 aptamer HTS 5, B2AR ag 5 and ABHD5 PLIN5 conf 43*.
`CCCCCCCCN1C(=O)[C@H](CC(=O)NCc2ccc(C)o2)C[C@@]2(C(=O)OC)CCCCC=C12` gave ABHD5 PLIN5 PPI 36*, SENP1 inh -4, NadD block 12, ABHD5 PLIN5 conf 23* and HNF4 counter 7.
For COc1cc(OC)cc(C(=O)NC(=S)N(Cc2ccccc2)C(C)C)c1 the results were ABHD5 PLIN5 PPI 45*, SENP1 inh 2, NadD block -10, GRK2 aptamer HTS 9, B2AR ag 7, ABHD5 PLIN5 conf 70* and HNF4 counter -10.
Nc1sccc1C(=O)N1CCN(c2ccccc2)CC1 was read as ABHD5 PLIN5 PPI 30*, SENP1 inh 3, ABHD5 PLIN5 conf 1 and HNF4 counter 42*.
Screening Nc1nnnn1/N=C/C(Br)=C/c1ccccc1 returned ABHD5 PLIN5 PPI 28*, SENP1 inh 1, NadD block 2, GRK2 aptamer HTS 3, B2AR ag 16, ABHD5 PLIN5 conf 54* and HNF4 counter 51*.
`C#CCOCCOCCOCCNc1nc(N2CCN(C(=O)CCCCCCCCCCNC(=O)[C@H](CCCCN)n3cc(C)nn3)CC2)nc(N2CCN(C(=O)CCCCCCCCCCNC(=O)[C@@H]([C@H](C)O)n3cc(C)nn3)CC2)n1` gave ABHD5 PLIN5 PPI 44*, SENP1 inh 2, NadD block 10, GRK2 aptamer HTS 0, B2AR ag 26, ABHD5 PLIN5 conf 8 and HNF4 counter -4.
For COc1ccc(NC(=O)CN(C)CC(=O)N2CCCCCC2)cc1 the results were ABHD5 PLIN5 PPI -2, SENP1 inh 0, NadD block 0 and B2AR ag -4.
`CCCCOCC(O)Cn1c(C)nc2ccccc21` (stereo not drawn) gave ABHD5 PLIN5 PPI 8, SENP1 inh -2, NadD block -5, GRK2 aptamer HTS 3 and B2AR ag 0.
Screening Cc1cc(C)c2sc(N(CCCN(C)C)C(=O)c3ccc(Br)s3)nc2c1 returned ABHD5 PLIN5 PPI 23*, SENP1 inh 1, NadD block -6, GRK2 aptamer HTS 0, B2AR ag 38, ABHD5 PLIN5 conf 17 and HNF4 counter 9.
For Cc1ccc(S(=O)(=O)N2CCN(C(=O)COC(=O)Cc3ccc(Cl)cc3)CC2)c(C)c1 the results were ABHD5 PLIN5 PPI -6, SENP1 inh 0, NadD block -7, GRK2 aptamer HTS 0 and B2AR ag -4.
For COc1ccc(C(=O)/C=C/c2ccc(OC)c(O)c2)c(F)c1 the results were ABHD5 PLIN5 PPI 29*, SENP1 inh -8, NadD block -3, GRK2 aptamer HTS 1, B2AR ag 18, ABHD5 PLIN5 conf 55* and HNF4 counter 50*.
Cc1ccc(S(=O)(=O)NCCCCCC(=O)NC(C)(C)CO)cc1 was read as ABHD5 PLIN5 PPI -10, SENP1 inh 0, NadD block -4, GRK2 aptamer HTS 1 and B2AR ag 32.
